Measured values taken from ChEMBL document CHEMBL1124644, “Exploration of phenyl-spaced 2-amino-(5-9)-phosphonoalkanoic acids as competitive N-methyl-D-aspartic acid antagonists” (J Med Chem, 1989).
Activity calls are given as the source filed them. The rule behind the calls is not given here.

Columns and labels:
[1] = biological target: T1, Glutamate NMDA receptor (Rattus norvegicus) (UniProt P35439+Q00959+Q00960+Q00961+Q62645+Q8VHN2+Q9R1M7); assay: NMDA receptor antagonistic ability of 100 uM of compound was assessed from the ability to displace [3H]CPP29,30 from rat cortical membranes.; assay type: cell membranes; conditions: Membrane
[2] = biological target: T1, Glutamate NMDA receptor (Rattus norvegicus); assay: N-methyl-D-aspartate glutamate receptor antagonistic ability of 100 uM of compound was assessed from the ability to displace [3H]CPP29,30 from rat cortical membranes.; assay type: cell membranes; conditions: Membrane
[3] = organism: Mus musculus; assay: NMDA receptor antagonist activity was measured as ataxia (the inability of the mice to cling to screen platform upon its inversion.); assay type: functional
How it was run: (§1)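 CF-1 mice (22–28 g) were dosed retrobulbarly with test agent or vehicle (0.9% saline, 5 mL/kg). Just before the NMDA challenge they were placed on an inverted screen. Ataxia was scored as failure to cling to the platform after inversion, and ED50 values were derived from dose-response data.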

[4] = biological target: Glutamate NMDA receptor; assay: NMDA receptor antagonistic activity was assessed in vitro by the assement of ability to inhibit glutamate-induced accumulation of [Ca2+] in cultured rat cortical neurons.; assay type: functional
How it was run: (§2)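 Cortical neurons from E18 Sprague-Dawley rat fetuses were tested 14–16 days after plating. Cells were exposed for 30 min at 37 °C to 100 µM L-glutamate with ⁴⁵Ca²⁺ (2 µCi/mL) in Mg-free HBSS containing 1.4 mM CaCl₂ at pH 7.4, then washed and lysed for counting. Baseline uptake was subtracted. IC50 came from at least four half-log concentrations with six or more replicates each.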

[5] = tested on: Mus musculus; assay: NMDA receptor antagonist activity of compound was demonstarted in vivo, by the inhibition of NMDA-induced lethality in mouse; assay type: functional
How it was run: (§3)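 CF-1 mice (22–28 g) were dosed retrobulbar with test agent or vehicle (0.9% saline, 5 mL/kg), 5 or 30 min before a bolus retrobulbar injection of NMDA (25 mg/kg) in saline into the other eye. The endpoint was prevention of death from seizures. ED50 came from at least three half-log doses with 10 mice per dose.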

[6] = biological target: Glutamate NMDA receptor; assay: NMDA receptor antagonistic activity was assessed from the ability to displace [3H]CPP29,30 from rat cortical membranes
How it was run: (§4)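 Crude synaptic membranes came from Long-Evans male rat forebrain (minus cerebellum and brainstem) and were treated with 0.01% Triton X-100 for 30 min at 37 °C, then washed. Membranes (200–400 µg protein/mL) were incubated with 10 nM [³H]CPP in 50 mM Tris-HCl, pH 7.6, for 15 min at 23 °C, in triplicate, and separated by centrifugation. Nonspecific binding was defined with 1 mM L-glutamate. IC50 came from a nonlinear fit of four or more concentrations.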

[7] = organism: Mus musculus; assay: Compound was tested for the maximum dose that protects from NMDA-induced death in mice; Inactive; assay type: functional
How it was run: (§5)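 CF-1 mice (22–28 g) got the test agent by retrobulbar iv injection in 0.9% saline (5 mL/kg), then NMDA 25 mg/kg retrobulbar iv 5 or 30 min later. Doses were tested up to 30 mg/kg, scoring protection from lethal seizures.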

[8] = biological target: Glutamate NMDA receptor; assay: NMDA receptor antagonistic activity was assessed from the ability to displace [3H]CPP29,30 from rat cortical membranes.; how it was run: as §4
[9] = tested on: Mus musculus; assay: Compound was tested in vivo for the maximum dose that protects from NMDA-induced death in mice; Inactive; assay type: functional; how it was run: as §5
[10] = tested on: Mus musculus; assay: NMDA receptor antagonist activity of compound was demonstarted in vivo by the inhibition of NMDA-induced lethality in mouse tested in vivo; assay type: functional; how it was run: as §3
[11] = tested on: Mus musculus; assay: NMDA antagonist activity was measured as ataxia (the inability of the mice to cling to screen platform upon its inversion.) tested in vivo; assay type: functional
How it was run: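 Ataxia was scored in CF-1 mice (22–28 g) on an inverted screen, as failure to cling when the platform was inverted. Scoring was done just before NMDA challenge (25 mg/kg, retrobulbar iv) and after retrobulbar dosing of the test agent in 0.9% saline (5 mL/kg). The result is reported as an ED50.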

[12] = biological target: Glutamate NMDA receptor; assay: NMDA receptor antagonistic activity was assessed in vitro by deteriming the ability to inhibit glutamate-induced accumulation of [Ca2+] in cultured rat cortical neurons.; assay type: functional
How it was run: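 Rat (Sprague-Dawley, E18) cerebral hemisphere neurons, trypsin-dissociated, plated on poly-L-lysine at 200 000 cells/cm², used on days 14–16. Assay in serum- and Mg-free HBSS with 1.4 mM CaCl₂, pH 7.4, 37 °C. 30-min exposure to 100 µM L-glutamate (final) plus trace ⁴⁵Ca²⁺, with or without test agent. Baseline subtracted. IC50 from ≥4 half-log concentrations, ≥6 replicates each.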

[13] = organism: Mus musculus; assay: N-methyl-D-aspartate glutamate receptor antagonist activity was measured as ataxia (the inability of the mice to cling to screen platform upon its inversion.); assay type: functional; how it was run: as §1
[14] = organism: Mus musculus; assay: N-methyl-D-aspartate glutamate receptor antagonist activity of compound was demonstarted by the inhibition of NMDA-induced lethality in mouse; assay type: functional; how it was run: as §3
[15] = biological target: Glutamate NMDA receptor; assay: (§6) N-methyl-D-aspartate glutamate receptor antagonistic activity was assessed from the ability to displace [3H]CPP29,30 from rat cortical membranes.; how it was run: as §4
[16] = biological target: Glutamate NMDA receptor; assay: N-methyl-D-aspartate glutamate receptor antagonistic activity was assessed from the ability to inhibit glutamate-induced accumulation of [Ca2+] in cultured rat cortical neurons.; assay type: functional; how it was run: as §2
[17] = tested on: Mus musculus; assay: N-methyl-D-aspartate glutamate receptor antagonist activity of compound was demonstarted by the inhibition of NMDA-induced lethality in mouse;IA means Compound was inactive at 30 mg/kg when examined after 5 or 30 min after iv dosing.; assay type: functional, organism-based; design: dose 30 mg/kg
How it was run: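 CF-1 mice (22–28 g) received test agent or vehicle (0.9% saline, 5 mL/kg) by retrobulbar injection 5 min before a bolus retrobulbar NMDA dose of 25 mg/kg in saline, which causes lethal seizures in untreated controls. Protection from death was scored. ED50 came from dose-response curves of at least three half-log doses with 10 mice per dose.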

[18] = biological target: T1, Glutamate NMDA receptor (Rattus norvegicus); assay: N-methyl-D-aspartate glutamate receptorA antagonistic activity was assessed from the ability to inhibit glutamate-induced accumulation of [Ca2+] in cultured rat cortical neurons;IA means Compound was inactive up to 250 uM.; assay type: functional; how it was run: as §2
[19] = tested on: Mus musculus; assay: N-methyl-D-aspartate glutamate receptor antagonist activity was measured as ataxia (the inability of the mice to cling to screen platform upon its inversion; IA means Compound was inactive at 30 mg/kg when examined after 5 or 30 min after iv dosing; assay type: functional, organism-based; design: dose 30 mg/kg; how it was run: as §1
[20] = organism: Mus musculus; assay: Compound was tested for the maximum dose that protects from NMDA-induced death; assay type: functional; how it was run: as §5
[21] = biological target: Glutamate NMDA receptor; assay: as §6; remark: listed apart in the source

NC(C(=O)O)c1cccc(CCP(=O)(O)O)c1 (stereo not drawn)
I [1]: 35%

NC(C(=O)O)c1ccc(CCCP(=O)(O)O)cc1 (stereo not drawn)
I [1]: 20%

NC(Cc1cccc(P(=O)(O)O)c1)C(=O)O (stereo not drawn)
I [2]: 15%

NC(Cc1cccc(CP(=O)(O)O)c1)C(=O)O (stereo not drawn)
I [1]: 1%

NC(C(=O)O)c1ccc(CP(=O)(O)O)cc1 (stereo not drawn)
ED50 [3]: 19 mg/kg | IC50 [4]: 58 µM | ED50 [5]: 8 mg/kg | IC50 [6]: 1.01 µM

NC(C(=O)O)c1cccc(P(=O)(O)O)c1 (stereo not drawn)
Max dose [7]: 30 mg/kg | IC50 [8]: 17.4 µM

NC(Cc1cccc(CCP(=O)(O)O)c1)C(=O)O (stereo not drawn)
I [2]: 19%

NC(CCc1ccccc1CP(=O)(O)O)C(=O)O (stereo not drawn)
I [2]: 54%

NC(C(=O)O)c1ccc(P(=O)(O)O)cc1 (stereo not drawn)
I [1]: 10%

NC(C(=O)O)c1cccc(CP(=O)(O)O)c1 (stereo not drawn)
IC50 [8]: 9.3 µM | Max dose [9]: 60 mg/kg

NC(CCCCCP(=O)(O)O)C(=O)O (stereo not drawn) [AP-7]
ED50 [10]: 56 mg/kg | IC50 [8]: 0.8 µM | ED50 [11]: 17 mg/kg | IC50 [12]: 46 µM

NC(C(=O)O)c1ccc(CCP(=O)(O)O)cc1 (stereo not drawn)
I [1]: 4%

NC(Cc1ccc(CP(=O)(O)O)cc1)C(=O)O (stereo not drawn)
ED50 [13]: 74 mg/kg | ED50 [14]: 74 mg/kg | IC50 [15]: 3.3 µM | IC50 [16]: 378 µM

NC(Cc1ccccc1P(=O)(O)O)C(=O)O (stereo not drawn)
I [2]: 3%

NC(Cc1ccc(P(=O)(O)O)cc1)C(=O)O (stereo not drawn)
I [1]: 10%

NC(Cc1ccccc1CCP(=O)(O)O)C(=O)O (stereo not drawn)
IC50 [15]: 60.9 µM | IA [17]: inactive | IA [18]: inactive | IA [19]: inactive | Max dose [20]: 30 mg/kg

O=C(O)C1CN(CCCP(=O)(O)O)CCN1 (stereo not drawn)
IC50 [21]: 0.08 µM

NC(CCCc1ccccc1CP(=O)(O)O)C(=O)O (stereo not drawn)
I [1]: 46%
